Measurements taken from ChEMBL document CHEMBL4819034, “Tricyclic-Carbocyclic RORγt Inverse Agonists-Discovery of BMS-986313” (J Med Chem, 2021).

Legend:
[1] = molecular target: Cytochrome P450 2C9 (Homo sapiens, UniProt P11712); test: Inhibition of CYP2C9 (unknown origin); format: ADME
[2] = AUC (0 to 24 hrs) in dog at 2 mg/kg, po; format: ADME, organism-based, Canis lupus familiaris; design: time < 24 hr, route oral, dose 2 mg/kg; conditions: in vivo
[3] = Volume of distribution at steady state in mouse at 2 mg/kg, iv; format: ADME, organism-based; conditions: in vivo, read-out: Vdss
How it was run: (§1)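 Single intravenous dose: mouse and rat 2 mg/kg, dog and cynomolgus 1 mg/kg. Steady-state volume of distribution was derived from the IV arm. Values are means from three or more animals.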

[4] = Oral bioavailability in rat at 4 mg/kg; format: ADME, organism-based; conditions: in vivo
How it was run: (§2)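 Single-dose PK, IV and PO. Doses: mouse and rat 2 mg/kg IV / 4 mg/kg PO; dog and cyno 1 mg/kg IV, with 1 or 2 mg/kg PO.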

[5] = Metabolic stability in mouse liver microsomes assessed as parent compound remaining; format: ADME, Microsome
How it was run: (§3)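 Test compound at 0.5 μM initial concentration incubated with human, mouse or rat liver microsomes (protein 1 mg/mL). Metabolic stability reported as percent of parent compound remaining after incubation.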

[6] = AUC (0 to 24 hrs) in mouse at 4 mg/kg, po; format: ADME, organism-based; design: time < 24 hr, route oral, dose 4 mg/kg; conditions: in vivo
[7] = test system: Mus musculus; test: Protection against recombinant human IL23-induced acanthosis C57BL/6 mouse model assessed as inhibition of ear thickening at 6 mg/kg, po BID for 10 days and measured every other day relative to control; format: functional; conditions: C57BL/6, po, 240 h, time 10 day
How it was run: (§4)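 IL-23 ear-injection acanthosis model in C57BL/6 mice with BID oral dosing. Ear thickness % change was recorded every other day, before each next injection, from a day 0 baseline. Inhibition of ear thickening was calculated against the placebo arm from the area under the curve over the study duration.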

[8] = Half life in mouse liver microsomes; format: ADME, Microsome
How it was run: (§5)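 Liver microsome half-life (min) measured in human, mouse, rat, dog and cyno liver microsomes.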

[9] = molecular target: T1, Nuclear receptor subfamily 1 group I member 2 (Homo sapiens, UniProt O75469); test: Inverse agonist activity at PXR (unknown origin)
T1 sequence (O75469 whole entry): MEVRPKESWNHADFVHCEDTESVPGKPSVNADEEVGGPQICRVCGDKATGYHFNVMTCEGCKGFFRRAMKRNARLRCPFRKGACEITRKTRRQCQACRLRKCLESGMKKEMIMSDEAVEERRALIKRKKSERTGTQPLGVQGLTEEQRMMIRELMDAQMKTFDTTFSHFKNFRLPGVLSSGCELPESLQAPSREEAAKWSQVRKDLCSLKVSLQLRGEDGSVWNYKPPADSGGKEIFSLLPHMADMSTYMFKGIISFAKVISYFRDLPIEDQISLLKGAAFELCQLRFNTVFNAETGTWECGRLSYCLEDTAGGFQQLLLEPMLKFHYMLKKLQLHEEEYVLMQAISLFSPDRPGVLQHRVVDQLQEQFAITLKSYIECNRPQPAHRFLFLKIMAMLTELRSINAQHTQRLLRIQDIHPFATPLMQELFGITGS

[10] = AUC (0 to 24 hrs) in rat at 4 mg/kg, po; format: ADME, organism-based; design: time < 24 hr, route oral, dose 4 mg/kg; conditions: in vivo
[11] = test system: Mus musculus; test: Protection against imiquimod-induced C57BL/6 mouse model of psoriasis assessed as reduction in IL-17A mRNA levels at 10 mg/kg, po BID for 7 days by RT-PCR analysis relative to control; format: functional; design: scale not given: the % may be the effect or the level left; conditions: time 7 day
[12] = test system: Mus musculus; test: Protection against imiquimod-induced C57BL/6 mouse model of psoriasis assessed as inhibition of skin thickening at 10 mg/kg, po BID for 7 days and measured every day for 8 days relative to control; format: functional; conditions: C57BL/6, po, 168 h, time 7 day
[13] = test system: Mus musculus; test: Protection against recombinant human IL23-induced acanthosis C57BL/6 mouse model assessed as inhibition of ear thickening at 15 mg/kg, po BID for 10 days and measured every other day relative to control; format: functional; conditions: C57BL/6, po, 240 h, time 10 day; how it was run: as §4
[14] = Volume of distribution at steady state in rat at 2 mg/kg, iv; format: ADME, organism-based; conditions: in vivo, read-out: Vdss; how it was run: as §1
[15] = Metabolic stability in rat liver microsomes assessed as parent compound remaining; format: ADME, Microsome; how it was run: as §3
[16] = Half life in cynomolgus monkey liver microsomes; format: ADME, Macaca fascicularis, Microsome; how it was run: as §5
[17] = Clearance in mouse at 2 mg/kg, iv; format: ADME, organism-based; conditions: in vivo; how it was run: as §2
[18] = test system: Mus musculus; test: Protection against imiquimod-induced C57BL/6 mouse model of psoriasis assessed as change in skin thickness at 5 mg/kg, po BID for 7 days and measured every day for 8 days relative to control; format: functional; conditions: time 7 day
[19] = test system: Mus musculus; test: Protection against recombinant human IL23-induced acanthosis C57BL/6 mouse model assessed as reduction in IL-17F mRNA levels at 6 mg/kg, po BID BID for 10 days by qRT-PCR analysis relative to control; format: functional; design: scale not given: the % may be the effect or the level left; conditions: time 10 day
How it was run: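 In the IL-23 ear-injection model in C57BL/6 mice with BID oral dosing, ear tissue was collected from all animals at study end on day 10. IL-17A and IL-17F mRNA expression was quantified by qPCR and compared with the placebo arm.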

[20] = Protein binding in mouse assessed as unbound fraction; format: ADME
[21] = test system: Mus musculus; test: Protection against recombinant human IL23-induced acanthosis C57BL/6 mouse model assessed as change in ear thickness score at 15 mg/kg, po BID for 10 days and measured every other day relative to control; format: functional; conditions: time 10 day
How it was run: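 IL-23 was injected into the ear of C57BL/6 mice to induce dermal inflammation and epidermal hyperplasia. Ear thickness was measured at baseline on day 0, then as % change every other day before each next ear injection. Oral dosing was BID.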

[22] = test system: Mus musculus; test: Protection against imiquimod-induced C57BL/6 mouse model of psoriasis assessed as reduction in IL-17F mRNA levels at 20 mg/kg, po BID for 7 days by RT-PCR analysis relative to control; format: functional; design: scale not given: the % may be the effect or the level left; conditions: time 7 day
[23] = Half life in rat liver microsomes; format: ADME, Microsome; how it was run: as §5
[24] = test system: Mus musculus; test: Protection against recombinant human IL23-induced acanthosis C57BL/6 mouse model assessed as inhibition of ear thickening at 3 mg/kg, po BID for 10 days and measured every other day relative to control; format: functional; conditions: C57BL/6, po, 240 h, time 10 day; how it was run: as §4
[25] = molecular target: T2, Nuclear receptor ROR-gamma (Mus musculus, UniProt P51450); test: Inverse agonist activity at RORgammat in mouse Th17 cells assessed as inhibition of CD3/CD28/IL-1/IL-23-induced IL-17A production measured after 24 hrs by AlphaLISA assay; format: cell-based
T2 sequence (P51450 whole entry): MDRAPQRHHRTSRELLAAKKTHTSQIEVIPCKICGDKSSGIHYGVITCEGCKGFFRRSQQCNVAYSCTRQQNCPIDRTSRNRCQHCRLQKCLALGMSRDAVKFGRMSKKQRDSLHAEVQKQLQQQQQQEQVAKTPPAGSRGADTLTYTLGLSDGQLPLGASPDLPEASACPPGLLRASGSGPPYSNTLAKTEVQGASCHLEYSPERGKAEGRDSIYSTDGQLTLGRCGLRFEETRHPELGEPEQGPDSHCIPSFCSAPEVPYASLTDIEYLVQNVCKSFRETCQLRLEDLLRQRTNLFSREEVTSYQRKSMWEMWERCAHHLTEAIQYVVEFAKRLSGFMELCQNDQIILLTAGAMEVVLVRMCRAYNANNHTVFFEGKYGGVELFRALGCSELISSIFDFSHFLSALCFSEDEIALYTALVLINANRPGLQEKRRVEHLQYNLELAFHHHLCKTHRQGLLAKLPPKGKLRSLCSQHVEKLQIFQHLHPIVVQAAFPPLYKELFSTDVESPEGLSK

Cytochrome P450 2C9, sequence (P11712 whole entry): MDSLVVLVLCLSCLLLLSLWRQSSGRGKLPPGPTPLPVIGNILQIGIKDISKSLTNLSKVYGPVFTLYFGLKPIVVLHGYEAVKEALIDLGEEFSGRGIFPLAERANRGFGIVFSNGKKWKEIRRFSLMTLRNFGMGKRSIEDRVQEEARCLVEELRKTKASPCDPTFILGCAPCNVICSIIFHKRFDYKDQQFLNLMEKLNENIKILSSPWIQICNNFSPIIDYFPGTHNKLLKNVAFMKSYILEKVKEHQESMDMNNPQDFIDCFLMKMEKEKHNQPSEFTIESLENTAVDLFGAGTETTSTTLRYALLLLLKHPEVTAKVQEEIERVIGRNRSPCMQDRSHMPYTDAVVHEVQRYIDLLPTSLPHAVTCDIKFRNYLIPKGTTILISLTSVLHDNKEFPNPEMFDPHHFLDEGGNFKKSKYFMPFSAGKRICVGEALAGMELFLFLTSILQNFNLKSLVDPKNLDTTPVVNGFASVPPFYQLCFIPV

- IC50 [1]: 12 µM
- AUC(0-t) at 24 h [2]: 59.8 µM·h
- Vd [3]: 3 L/kg
- bioavailability [4]: 65%
- Stabilty [5]: 92%
- AUC(0-t) at 24 h [6]: 33.2 µM·h
- half-life [8]: 2 h
- EC50 [9]: > 5 µM
- AUC(0-t) at 24 h [10]: 17 µM·h
- Vd [14]: 2.9 L/kg
- Stabilty [15]: 100%
- half-life [16]: 2 h
- clearance [17]: 3.7 mL/min/kg
- fraction unbound [20]: 0.006
- half-life [23]: 2 h
- EC50 [25]: 0.0027 µM
SMILES: CC(C)(O)C(=O)N[C@@H]1CC[C@@]2(S(=O)(=O)c3ccc(F)cc3)c3ccc(C(F)(C(F)(F)F)C(F)(F)F)cc3CC[C@@H]12
- inhibition in vivo at 6 mg/kg [7]: 43.4%
- Activity [11]: 76.7%
- inhibition in vivo at 10 mg/kg [12]: 39.6%
- inhibition in vivo at 15 mg/kg [13]: 66.8%
- Activity [18]: 67.2%
- Activity [19]: 87.3%
- Activity [21]: 66.8%
- Activity [22]: 97.9%
- inhibition in vivo at 3 mg/kg [24]: 42.3%
